# What was measured:
# [1] = Cytotoxicity against dog RBC; assay type: cell-based, Canis lupus familiaris; conditions: erythrocyte
# [2] = Cytotoxicity against human RBC; assay type: cell-based; conditions: erythrocyte
# [3] = tested on: Babesia gibsoni; experiment: Antibabesial activity against Babesia gibsoni in dog erythrocytes after 72 hrs; assay type: functional, organism-based
# [4] = tested on: Plasmodium falciparum; experiment: Antiplasmodial activity against chloroquine-susceptible Plasmodium falciparum FCR3 in human erythrocytes after 24 hrs; assay type: functional, organism-based; conditions: FCR3, 24 h
# How it was run: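 P. falciparum FCR-3 kept in culture and synchronized with 5% D-sorbitol, then washed in RPMI 1640. Infected RBCs resuspended at 0.25-0.50% parasitemia in RPMI 1640 with 10% human serum, 25 mM Hepes, gentamicin and Na2CO3, then incubated with test solution at 37 °C under 5% CO2. Stopped once controls reached 20% schizonts. Schizonts counted on Giemsa smears; IC50 read from the inhibition-versus-concentration graph.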
SMILES,Activity [1],Activity [2],IC50 [3] [µg/mL],IC50 [4] [µg/mL]
O=C(O[C@H]1O[C@H](COC(=O)c2cc(O)c(O)c3oc(=O)c4cc(O)c(O)c(O)c4c23)[C@@H](O)[C@H](O)[C@H]1O)c1cc(O)c(O)c(O)c1,Non-toxic,Non-toxic,4.7,1.4
O=c1c(O[C@@H]2O[C@H](CO)[C@@H](O)[C@H](O)[C@H]2O[C@@H]2OC[C@@H](O)[C@H](O)[C@H]2O)c(-c2ccc(O)c(O)c2)oc2cc(O)cc(O)c12,Non-toxic,Non-toxic,35.2,11
O=C(O[C@@H]1O[C@H](CO)[C@@H](O)[C@H](O)[C@H]1O)c1cc(O)c(O)c(O)c1,Non-toxic,Non-toxic,7.5,4.6
CC[C@H](CC[C@@H](C)[C@H]1CC[C@H]2[C@@H]3CC=C4C[C@@H](O)CC[C@]4(C)[C@H]3CC[C@]12C)C(C)C [BETA-SITOSTEROL],Non-toxic,Non-toxic,61.6,32
CC(=O)NCC(=O)O.N=C(N)c1ccc(/N=N/Nc2ccc(C(=N)N)cc2)cc1 [DIMINAZEN ACETURATE],,,0.6,
O=C(O)c1cc(O)c(O)c(O)c1 [GALLIC ACID],Non-toxic,Non-toxic,13.4,14.8
